{"source": "paper PMC3390648", "about": "(The Journal of Biological Chemistry, 2012)", "molecules": {"B1": {"name": "Pol1 1–1452: Pol1 allele with the sequence encoding the last 16 amino acids removed (protein)", "chain": "MSSKSEKLEKLRKLQAARNGTSIDDYEGDESDGDRIYDEIDEKEYRARKRQELLHDDFVVDDDGVGYVDRGVEEDWREVDNSSSDEDTGNLASKDSKRKKNIKREKDHQITDMLRTQHSKSTLLAHAKKSQKKSIPIDNFDDILGEFESGEVEKPNILLPSKLRENLNSSPTSEFKSSIKRVNGNDESSHDAGISKKVKIDPDSSTDKYLEIESSPLKLQSRKLRYANDVQDLLDDVENSPVVATKRQNVLQDTLLANPPSAQSLADEEDDEDSDEDIILKRRTMRSVTTTRRVNIDSRSNPSTSPFVTAPGTPIGIKGLTPSKSLQSNTDVATLAVNVKKEDVVDPETDTFQMFWLDYCEVNNTLILFGKVKLKDDNCVSAMVQINGLCRELFFLPREGKTPTDIHEEIIPLLMDKYGLDNIRAKPQKMKYSFELPDIPSESDYLKVLLPYQTPKSSRDTIPSDLSSDTFYHVFGGNSNIFESFVIQNRIMGPCWLDIKGADFNSIRNASHCAVEVSVDKPQNITPTTTKTMPNLRCLSLSIQTLMNPKENKQEIVSITLSAYRNISLDSPIPENIKPDDLCTLVRPPQSTSFPLGLAALAKQKLPGRVRLFNNEKAMLSCFCAMLKVEDPDVIIGHRLQNVYLDVLAHRMHDLNIPTFSSIGRRLRRTWPEKFGRGNSNMNHFFISDICSGRLICDIANEMGQSLTPKCQSWDLSEMYQVTCEKEHKPLDIDYQNPQYQNDVNSMTMALQENITNCMISAEVSYRIQLLTLTKQLTNLAGNAWAQTLGGTRAGRNEYILLHEFSRNGFIVPDKEGNRSRAQKQRQNEENADAPVNSKKAKYQGGLVFEPEKGLHKNYVLVMDFNSLYPSIIQEFNICFTTVDRNKEDIDELPSVPPSEVDQGVLPRLLANLVDRRREVKKVMKTETDPHKRVQCDIRQQALKLTANSMYGCLGYVNSRFYAKPLAMLVTNKGREILMNTRQLAESMNLLVVYGDTDSVMIDTGCDNYADAIKIGLGFKRLVNERYRLLEIDIDNVFKKLLLHAKKKYAALTVNLDKNGNGTTVLEVKGLDMKRREFCPLSRDVSIHVLNTILSDKDPEEALQEVYDYLEDIRIKVETNNIRIDKYKINMKLSKDPKAYPGGKNMPAVQVALRMRKAGRVVKAGSVITFVITKQDEIDNAADTPALSVAERAHALNEVMIKSNNLIPDPQYYLEKQIFAPVERLLERIDSFNVVRLSEALGLDSKKYFRREGGNNNGEDINNLQPLETTITDVERFKDTVTLELSCPSCDKRFPFGGIVSSNYYRVSYNGLQCKHCEQLFTPLQLTSQIEHSIRAHISLYYAGWLQCDDSTCGIVTRQVSVFGKRCLNDGCTGVMRYKYSDKQLYNQLLYFDSLFDCEKNKKQELKPIYLPDDLDYPKEQLTESSIKALTEQNRELMETGRSVVQKYLNDC", "modifications": "left off: 9MYC, end not stated, kept"}, "B2": {"name": "Pol1-F1463A (protein)", "chain": "MSSKSEKLEKLRKLQAARNGTSIDDYEGDESDGDRIYDEIDEKEYRARKRQELLHDDFVVDDDGVGYVDRGVEEDWREVDNSSSDEDTGNLASKDSKRKKNIKREKDHQITDMLRTQHSKSTLLAHAKKSQKKSIPIDNFDDILGEFESGEVEKPNILLPSKLRENLNSSPTSEFKSSIKRVNGNDESSHDAGISKKVKIDPDSSTDKYLEIESSPLKLQSRKLRYANDVQDLLDDVENSPVVATKRQNVLQDTLLANPPSAQSLADEEDDEDSDEDIILKRRTMRSVTTTRRVNIDSRSNPSTSPFVTAPGTPIGIKGLTPSKSLQSNTDVATLAVNVKKEDVVDPETDTFQMFWLDYCEVNNTLILFGKVKLKDDNCVSAMVQINGLCRELFFLPREGKTPTDIHEEIIPLLMDKYGLDNIRAKPQKMKYSFELPDIPSESDYLKVLLPYQTPKSSRDTIPSDLSSDTFYHVFGGNSNIFESFVIQNRIMGPCWLDIKGADFNSIRNASHCAVEVSVDKPQNITPTTTKTMPNLRCLSLSIQTLMNPKENKQEIVSITLSAYRNISLDSPIPENIKPDDLCTLVRPPQSTSFPLGLAALAKQKLPGRVRLFNNEKAMLSCFCAMLKVEDPDVIIGHRLQNVYLDVLAHRMHDLNIPTFSSIGRRLRRTWPEKFGRGNSNMNHFFISDICSGRLICDIANEMGQSLTPKCQSWDLSEMYQVTCEKEHKPLDIDYQNPQYQNDVNSMTMALQENITNCMISAEVSYRIQLLTLTKQLTNLAGNAWAQTLGGTRAGRNEYILLHEFSRNGFIVPDKEGNRSRAQKQRQNEENADAPVNSKKAKYQGGLVFEPEKGLHKNYVLVMDFNSLYPSIIQEFNICFTTVDRNKEDIDELPSVPPSEVDQGVLPRLLANLVDRRREVKKVMKTETDPHKRVQCDIRQQALKLTANSMYGCLGYVNSRFYAKPLAMLVTNKGREILMNTRQLAESMNLLVVYGDTDSVMIDTGCDNYADAIKIGLGFKRLVNERYRLLEIDIDNVFKKLLLHAKKKYAALTVNLDKNGNGTTVLEVKGLDMKRREFCPLSRDVSIHVLNTILSDKDPEEALQEVYDYLEDIRIKVETNNIRIDKYKINMKLSKDPKAYPGGKNMPAVQVALRMRKAGRVVKAGSVITFVITKQDEIDNAADTPALSVAERAHALNEVMIKSNNLIPDPQYYLEKQIFAPVERLLERIDSFNVVRLSEALGLDSKKYFRREGGNNNGEDINNLQPLETTITDVERFKDTVTLELSCPSCDKRFPFGGIVSSNYYRVSYNGLQCKHCEQLFTPLQLTSQIEHSIRAHISLYYAGWLQCDDSTCGIVTRQVSVFGKRCLNDGCTGVMRYKYSDKQLYNQLLYFDSLFDCEKNKKQELKPIYLPDDLDYPKEQLTESSIKALTEQNRELMETGRSVVQKYLNDCGRRYVDMTSIADFMLN", "modifications": "left off: 9MYC, end not stated, kept"}}, "format_in_all_cases": "cell-based, Saccharomyces cerevisiae", "key": {"[1]": {"tested_on": "B subunit Pol12", "assay": "Immunoprecipitation from yeast extracts and mass spectrometry, B subunit", "conditions": "diploid yeast, anti-Myc beads, spectral counts", "summary_of_the_method": "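Diploid strains grown asynchronously in YPD (1% yeast extract, 2% peptone, 40 μg/ml adenine, 2% glucose). Extracts made from 250 ml mid-log culture (2.5 × 10^9 cells) with 100 mM potassium acetate, then Benzonase-digested (800 units, 30 min, 4 °C). Tagged protein immunoprecipitated on anti-Myc (9E10) magnetic beads. Eluate run 1 cm into SDS gel, cut into 10 bands, trypsin-digested, and analysed by mass spectrometry.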"}, "[2]": {"tested_on": "yeast cells", "assay": "Tetrad analysis, colony formation and growth of yeast cells", "conditions": "tetrad analysis of meiotic progeny of heterozygous diploid, rich medium YPD", "summary_of_the_method": "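Heterozygous diploids, each carrying one wild-type POL1 copy and one mutant pol1 allele (C-terminal truncation or point mutant), were sporulated. Meiotic progeny were scored by tetrad analysis for germination and colony growth. Medium was rich YPD: 1% yeast extract, 2% peptone, 40 μg/ml adenine, 2% glucose as sole carbon source.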"}, "[3]": {"tested_on": "Pol12", "assay": "Immunoprecipitation and immunoblotting, Pol12", "conditions": "diploid yeast, anti-HA beads, native cell extracts, immunoblotting"}, "[4]": {"tested_on": "S phase checkpoint pathway (Mec1)", "assay": "Dependence of viability on S phase checkpoint"}, "[5]": {"tested_on": "other replisome components", "assay": "Immunoprecipitation and immunoblotting, replisome components", "conditions": "diploid yeast, anti-HA beads, native cell extracts, immunoblotting; relative to wild-type Pol1"}, "[6]": {"tested_on": "primase", "assay": "Immunoprecipitation and immunoblotting, primase", "conditions": "diploid yeast, anti-HA beads, immunoblotting"}, "[7]": {"tested_on": "primase", "assay": "Immunoprecipitation from yeast extracts and mass spectrometry, primase", "conditions": "diploid yeast, anti-Myc beads, spectral counts", "summary_of_the_method": "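Asynchronous diploid cultures were grown in YPD. Extracts were made from 250 ml of mid-log cells (2.5 × 10^9) with 100 mM potassium acetate. DNA was digested with 800 units of Benzonase for 30 min at 4 °C before capture on 9E10 magnetic beads. Each sample was run 1 cm into an SDS gel, cut into 10 bands, trypsin-digested and analysed by mass spectrometry.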"}}}
{"molecule": "B1", "values": [{"measurement": "association with B subunit Pol12", "setting": "[1]", "value": "as efficiently as wild-type Pol1"}, {"measurement": "colony formation / viability and growth", "setting": "[2]", "value": "not able to form colonies"}, {"measurement": "association with Pol12", "setting": "[3]", "value": "all associated equally well with Pol12"}]}
{"molecule": "B2", "values": [{"measurement": "dependence for survival on checkpoint kinases", "setting": "[4]; Mec1 and Rad53, data not shown", "value": "dependence for survival on the checkpoint kinases Mec1 and Rad53"}, {"measurement": "survival in combination with mec1Δ", "setting": "[4]; pol1-F1463A combined with mec1Δ (SML1 deleted)", "value": "die after a couple of rounds of cell division"}, {"measurement": "dependence of viability on checkpoint kinase", "setting": "[4]; sml1Δ mec1Δ background", "value": "completely dependent upon the Mec1 checkpoint kinase"}, {"measurement": "co-purification with other replisome components", "setting": "[5]", "value": "slightly weaker than for wild-type Pol1"}, {"measurement": "association with B subunit Pol12", "setting": "[1]", "value": "as efficiently as wild-type Pol1"}, {"measurement": "interaction with primase, native cell extracts", "setting": "[6]; native extracts", "value": "neither of the mutated forms interacted with primase"}, {"measurement": "interaction with primase, formaldehyde-treated cells", "setting": "[6]; cells treated with 1% formaldehyde, 25 min, 24 °C", "value": "neither of the mutated forms interacted with primase"}, {"measurement": "association with Pol12", "setting": "[3]", "value": "all associated equally well with Pol12"}, {"measurement": "co-purification with primase", "setting": "[7]", "value": "neither of the mutated alleles of Pol1 co-purified with primase"}]}
